Measured values: ChEMBL document CHEMBL1147379, “Antineoplastic agents, 256. Cell growth inhibitory isocarbostyrils from Hymenocallis” (1993)

Tests used:
Assay type in all cases: functional
[1] = test system: M19-MEL; test: Growth inhibition of human M19-MEL cells
Summary of the method: (§1)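 NCI 60-human-tumour-cell-line primary in vitro screen. Each compound was tested eight separate times across three concentration ranges with upper limits of 10⁻⁴, 10⁻⁵ and 10⁻⁶ M. Each range used five 10-fold dilutions. GI₅₀, TGI and LC₅₀ were calculated from the concentration-response curves for each cell line, and averaged mean-graph values were constructed from them.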

[2] = test system: UO-31; test: Growth inhibition of human UO31 cells
Summary of the method: (§2)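 NCI 60-human-tumour-line in vitro primary screen. Each compound tested eight separate times over three concentration ranges (upper limits 10⁻⁴, 10⁻⁵ and 10⁻⁶ M), each range as five 10-fold dilutions. GI₅₀ (also TGI and LC₅₀) derived from the concentration-response curves, reported as averaged values per cell line (negative log₁₀).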

[3] = test system: ACHN; test: Growth inhibition of human ACHN cells; summary of the method: as §1
[4] = test system: HOP-92; test: Growth inhibition of human HOP92 cells; summary of the method: as §1
[5] = test system: U-251; test: Growth inhibition of human U251 cells; summary of the method: as §2
[6] = test system: Malme-3M; test: Growth inhibition of human MALME-3M cells; summary of the method: as §1
[7] = test system: A498; test: Growth inhibition of human A498 cells; summary of the method: as §1
[8] = test system: HL-60; test: Growth inhibition of human HL-60(TB) cells; summary of the method: as §1
[9] = test system: XF498; test: Growth inhibition of human XF498 cells; summary of the method: as §2
[10] = test system: SR; test: Growth inhibition of human SR cells; summary of the method: as §2
[11] = test system: RPMI-8226; test: Growth inhibition of human RPMI8226 cells; summary of the method: as §1
[12] = test system: SK-MEL-5; test: Growth inhibition of human SK-MEL-5 cells; summary of the method: as §1
[13] = test system: SNB-75; test: Growth inhibition of human SNB75 cells; summary of the method: as §1
[14] = test system: SF-539; test: Growth inhibition of human SF539 cells; summary of the method: as §1
[15] = test system: UACC-62; test: Growth inhibition of human UACC62 cells; summary of the method: as §2
[16] = test system: NCI-H460; test: Growth inhibition of human NCI-H460 cells; summary of the method: as §1
[17] = test system: HOP-62; test: Growth inhibition of human HOP62 cells; summary of the method: as §1
[18] = test system: NCI-H322M; test: Growth inhibition of human NCI-H322M cells; summary of the method: as §1
[19] = Growth inhibition of human LXFL529 cells; summary of the method: as §1
[20] = test system: OVCAR-5; test: Growth inhibition of human OVCAR5 cells; summary of the method: as §1
[21] = test system: M14; test: Growth inhibition of human M14 cells; summary of the method: as §1
[22] = test system: OVCAR-4; test: Growth inhibition of human OVCAR4 cells; summary of the method: as §1
[23] = test system: EKVX; test: Growth inhibition of human EKVX cells; summary of the method: as §1
[24] = test system: HT-29; test: Growth inhibition of human HT-29 cells; summary of the method: as §1
[25] = test system: HCC 2998; test: Growth inhibition of human HCC2998 cells; summary of the method: as §1
[26] = test system: COLO 205; test: Growth inhibition of human COLO205 cells; summary of the method: as §1
[27] = test system: A549; test: Growth inhibition of human A549 cells; summary of the method: as §1
[28] = test system: DMS-273; test: Growth inhibition of human DMS273 cells; summary of the method: as §1
[29] = test system: HOP-18; test: Growth inhibition of human HOP18 cells; summary of the method: as §1
[30] = test system: MOLT-4; test: Growth inhibition of human MOLT4 cells; summary of the method: as §1
[31] = read-out: pLC50 (the source's name) (converted)

In the case of `O=C1N[C@H]2[C@H](O)[C@H](O)[C@@H](O)C[C@@H]2c2cc3c(cc21)OCO3`, the GI50 [1] is reported as 39.8 nM, the CC50 [1, 31] is reported as 5250 nM and the TGI ([1]; read-out: pTGI (converted)) is reported as 513 nM. For the same compound, the GI50 [2] was 100 nM, the CC50 [2, 31] was 44700 nM and the TGI ([2]; read-out: pTGI (converted)) was 955 nM. It also gave a GI50 [3] of 81.3 nM, a CC50 [3, 31] of 11000 nM and a TGI ([3]; read-out: pTGI (converted)) of 794 nM. The GI50 [4] was 75.9 nM, the CC50 [4, 31] was over 100000 nM and the TGI ([4]; read-out: pTGI (converted)) was 741 nM. The GI50 [5] was 47.9 nM, the CC50 [5, 31] was 37200 nM and the TGI ([5]; read-out: pTGI (converted)) was 1290 nM. The GI50 [6] was 75.9 nM, the CC50 [6, 31] was 8510 nM and the TGI ([6]; read-out: pTGI (converted)) was 417 nM. It also gave a GI50 [7] of 229 nM, a CC50 [7, 31] of 9330 nM and a TGI ([7]; read-out: pTGI (converted)) of 1100 nM. The GI50 [8] was 32.4 nM, the CC50 [8, 31] was 30200 nM and the TGI ([8]; read-out: pTGI (converted)) was 191 nM. It also gave a GI50 [9] of 81.3 nM, a CC50 [9, 31] of 20900 nM and a TGI ([9]; read-out: pTGI (converted)) of 724 nM. For the same compound, the GI50 [10] was 52.5 nM, the CC50 [10, 31] was 56200 nM and the TGI ([10]; read-out: pTGI (converted)) was 3240 nM. For the same compound, the GI50 [11] was 95.5 nM, the CC50 [11, 31] was over 100000 nM and the TGI ([11]; read-out: pTGI (converted)) was 776 nM. The GI50 [12] was 45.7 nM, the CC50 [12, 31] was 1200 nM and the TGI ([12]; read-out: pTGI (converted)) was 209 nM. The GI50 [13] was 60.3 nM, the CC50 [13, 31] was 24000 nM and the TGI ([13]; read-out: pTGI (converted)) was 437 nM. The GI50 [14] was 60.3 nM, the CC50 [14, 31] was 1410 nM and the TGI ([14]; read-out: pTGI (converted)) was 282 nM. For the same compound, the GI50 [15] was 100 nM, the CC50 [15, 31] was 11000 nM and the TGI ([15]; read-out: pTGI (converted)) was 562 nM. For the same compound, the GI50 [16] was 38.9 nM, the CC50 [16, 31] was 52500 nM and the TGI ([16]; read-out: pTGI (converted)) was 813 nM. It also gave a GI50 [17] of 64.6 nM, a CC50 [17, 31] of 10000 nM and a TGI ([17]; read-out: pTGI (converted)) of 501 nM. It also gave a GI50 [18] of 70.8 nM, a CC50 [18, 31] of 57500 nM and a TGI ([18]; read-out: pTGI (converted)) of 708 nM. The GI50 ([19]; LXFL 529) was 46.8 nM, the CC50 ([19]; LXFL 529, read-out: pLC50 (the source's name) (converted)) was 26900 nM and the TGI ([19]; LXFL 529, read-out: pTGI (converted)) was 708 nM. For the same compound, the GI50 [20] was 324 nM, the CC50 [20, 31] was over 100000 nM and the TGI ([20]; read-out: pTGI (converted)) was 2400 nM. The GI50 [21] was 64.6 nM, the CC50 [21, 31] was 1700 nM and the TGI ([21]; read-out: pTGI (converted)) was 347 nM. The GI50 [22] was 36.3 nM, the CC50 [22, 31] was 17000 nM and the TGI ([22]; read-out: pTGI (converted)) was 427 nM. For the same compound, the GI50 [23] was 331 nM, the CC50 [23, 31] was 81300 nM and the TGI ([23]; read-out: pTGI (converted)) was 3720 nM. It also gave a GI50 [24] of 61.7 nM, a CC50 [24, 31] of over 100000 nM and a TGI ([24]; read-out: pTGI (converted)) of 813 nM. The GI50 [25] was 77.6 nM, the CC50 [25, 31] was 15800 nM and the TGI ([25]; read-out: pTGI (converted)) was 813 nM. For the same compound, the GI50 [26] was 53.7 nM, the CC50 [26, 31] was 457 nM and the TGI ([26]; read-out: pTGI (converted)) was 200 nM. It also gave a GI50 [27] of 100 nM, a CC50 [27, 31] of over 100000 nM and a TGI ([27]; read-out: pTGI (converted)) of 1290 nM. It also gave a GI50 [28] of 61.7 nM, a CC50 [28, 31] of 12000 nM and a TGI ([28]; read-out: pTGI (converted)) of 603 nM. It also gave a GI50 [29] of 158 nM, a CC50 [29, 31] of 79400 nM and a TGI ([29]; read-out: pTGI (converted)) of 1700 nM. It also gave a GI50 [30] of 44.7 nM and a CC50 [30, 31] of over 100000 nM.
